In paper PMC6540510 (Pulmonary Circulation, 2019):
Read-outs that look alike come from different tables or passages of the source.

Columns and labels:
[1] = cited from earlier work
[2] = co-administered with lopinavir and ritonavir, healthy individuals; cited from earlier work
[3] = co-administration of ketoconazole, single 0.5 mg riociguat, 16 healthy volunteers; cited from earlier work
Safety and tolerability = type: in vivo, human
Summary of the method: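 HIV-infected adults (n = 41 treated) on stable background ART received a single fasted oral 0.5 mg dose. Treatment-emergent adverse events, vital signs, ECG and laboratory parameters were recorded. Supine and/or sitting blood pressure was measured regularly, generally at the blood-sampling times (0.5–48 h post-dose).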

[4] = cited from earlier work; remark: listed apart in the source
[5] = type: in vivo, human; conditions: single 0.5 mg dose
Summary of the method: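 Single oral 0.5 mg dose was given fasted on top of stable background ART, with plasma sampled to 48 h and assayed by HPLC-MS/MS. AUC(0–∞) was derived non-compartmentally. ANOVA on log-transformed AUC gave LS-mean ratios versus historical healthy-volunteer data (n = 80; fed and fasted states), re-transformed, with 90% CIs.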

[6] = type: in vivo; conditions: human, plasma, 0.5 mg; for Tmax: adults with HIV
Summary of the method: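 Adults with HIV on stable fixed-dose background ART for ≥6 weeks received a single oral 0.5 mg dose in the morning after a ≥10 h fast, then a further 4-h fast. Plasma was sampled at baseline and 0.5–48 h. Analysis was by HPLC-MS/MS with internal standards (LLOQ 2 µg/L). Cmax was derived non-compartmentally and summarised as geometric mean with %CV.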

[7] = sildenafil 100 mg single dose with ritonavir 500 mg twice daily; cited from earlier work
[8] = tadalafil 20 mg with ritonavir 200 mg twice daily; cited from earlier work
[9] = single 0.5 mg dose, adults with HIV
[10] = single 0.5 mg dose, adults with HIV, all background regimens, total n = 41
[11] = single 0.5 mg dose, adults with HIV, background abacavir/dolutegravir/lamivudine (TRIUMEQ), n = 8
[12] = single 0.5 mg dose, adults with HIV, background efavirenz/emtricitabine/tenofovir disoproxil (ATRIPLA), n = 8
[13] = single 0.5 mg dose, adults with HIV, background elvitegravir/cobicistat/emtricitabine/tenofovir disoproxil (STRIBILD), n = 8
[14] = single 0.5 mg dose, adults with HIV, background emtricitabine/rilpivirine/tenofovir disoproxil (COMPLERA), n = 8
[15] = single 0.5 mg dose, adults with HIV, background ritonavir-boosted triple regimen, n = 9

COC(=O)Nc1c(N)nc(-c2nn(Cc3ccccc3F)c3ncccc23)nc1N [M1]
biologic activity relative to riociguat [1]: one-tenth to one-third

COc1ccccc1Oc1c(NS(=O)(=O)c2ccc(C(C)(C)C)cc2)nc(-c2ncccn2)nc1OCCO [bosentan]
plasma concentrations on co-administration [2]: increased plasma concentrations

COC(=O)N(C)c1c(N)nc(-c2nn(Cc3ccccc3F)c3ncccc23)nc1N [riociguat]
increase in mean AUC0-∞ compared with controls [3]: 2.5 fold | AEs considered related to riociguat (Safety and tolerability; headache and stomach cramps, all resolved by study end): Four AEs were considered related to riociguat in three participants | AEs related to decreased blood pressure or hypotension (Safety and tolerability; [9]): No AEs related to decreased blood pressure or hypotension were reported | changes in vital signs, electrocardiogram, or laboratory parameters (Safety and tolerability; [9]): No clinically significant changes | intensity of AEs (Safety and tolerability; [9]): mild or moderate | tolerability (Safety and tolerability; single 0.5 mg dose, adults with HIV on stable background ART): well tolerated | serious AEs, AEs leading to discontinuation, or deaths (Safety and tolerability; single 0.5 mg dose, adults with HIV, n = 41): no serious AEs, AEs leading to discontinuation, or deaths | participants with headache (Safety and tolerability; single 0.5 mg dose, adults with HIV, n = 41 (four participants)): 10% | participants with a treatment-emergent AE (Safety and tolerability; single 0.5 mg dose, adults with HIV, n = 41 (ten participants)): 24% | participants with fatigue (Safety and tolerability; single 0.5 mg dose, adults with HIV, n = 41 (two participants)): 5% | Any AE (Safety and tolerability; [10]): 10 (24) n (%) | Diarrhea (Safety and tolerability; [10]): 1 (2) n (%) | Dizziness (Safety and tolerability; [10]): 1 (2) n (%) | Fatigue (Safety and tolerability; [10]): 2 (5) n (%) | Headache (Safety and tolerability; [10]): 4 (10) n (%) | Lip swelling (Safety and tolerability; [10]): 1 (2) n (%) | Oral paresthesia (Safety and tolerability; [10]): 1 (2) n (%) | Oropharyngeal pain (Safety and tolerability; [10]): 1 (2) n (%) | Pain (Safety and tolerability; [10]): 1 (2) n (%) | Pyrexia (Safety and tolerability; [10]): 1 (2) n (%) | Upper abdominal pain (Safety and tolerability; [10]): 1 (2) n (%) | Urethritis (Safety and tolerability; [10]): 1 (2) n (%) | Any AE (Safety and tolerability; [11]): 2 (25) n (%) | Diarrhea (Safety and tolerability; [11]): 0 n (%) | Dizziness (Safety and tolerability; [11]): 0 n (%) | Fatigue (Safety and tolerability; [11]): 1 (13) n (%) | Headache (Safety and tolerability; [11]): 1 (13) n (%) | Lip swelling (Safety and tolerability; [11]): 0 n (%) | Oral paresthesia (Safety and tolerability; [11]): 0 n (%) | Oropharyngeal pain (Safety and tolerability; [11]): 0 n (%) | Pain (Safety and tolerability; [11]): 0 n (%) | Pyrexia (Safety and tolerability; [11]): 1 (13) n (%) | Upper abdominal pain (Safety and tolerability; [11]): 0 n (%) | Urethritis (Safety and tolerability; [11]): 0 n (%) | Any AE (Safety and tolerability; [12]): 1 (13) n (%) | Diarrhea (Safety and tolerability; [12]): 0 n (%) | Dizziness (Safety and tolerability; [12]): 0 n (%) | Fatigue (Safety and tolerability; [12]): 0 n (%) | Headache (Safety and tolerability; [12]): 0 n (%) | Lip swelling (Safety and tolerability; [12]): 0 n (%) | Oral paresthesia (Safety and tolerability; [12]): 1 (13) n (%) | Oropharyngeal pain (Safety and tolerability; [12]): 0 n (%) | Pain (Safety and tolerability; [12]): 0 n (%) | Pyrexia (Safety and tolerability; [12]): 0 n (%) | Upper abdominal pain (Safety and tolerability; [12]): 0 n (%) | Urethritis (Safety and tolerability; [12]): 0 n (%) | Any AE (Safety and tolerability; [13]): 2 (25) n (%) | Diarrhea (Safety and tolerability; [13]): 0 n (%) | Dizziness (Safety and tolerability; [13]): 1 (13) n (%) | Fatigue (Safety and tolerability; [13]): 1 (13) n (%) | Headache (Safety and tolerability; [13]): 0 n (%) | Lip swelling (Safety and tolerability; [13]): 1 (13) n (%) | Oral paresthesia (Safety and tolerability; [13]): 0 n (%) | Oropharyngeal pain (Safety and tolerability; [13]): 0 n (%) | Pain (Safety and tolerability; [13]): 0 n (%) | Pyrexia (Safety and tolerability; [13]): 0 n (%) | Upper abdominal pain (Safety and tolerability; [13]): 0 n (%) | Urethritis (Safety and tolerability; [13]): 0 n (%) | Any AE (Safety and tolerability; [14]): 3 (38) n (%) | Diarrhea (Safety and tolerability; [14]): 0 n (%) | Dizziness (Safety and tolerability; [14]): 0 n (%) | Fatigue (Safety and tolerability; [14]): 0 n (%) | Headache (Safety and tolerability; [14]): 1 (13) n (%) | Lip swelling (Safety and tolerability; [14]): 0 n (%) | Oral paresthesia (Safety and tolerability; [14]): 0 n (%) | Oropharyngeal pain (Safety and tolerability; [14]): 1 (13) n (%) | Pain (Safety and tolerability; [14]): 1 (13) n (%) | Pyrexia (Safety and tolerability; [14]): 0 n (%) | Upper abdominal pain (Safety and tolerability; [14]): 0 n (%) | Urethritis (Safety and tolerability; [14]): 1 (13) n (%) | Any AE (Safety and tolerability; [15]): 2 (22) n (%) | Diarrhea (Safety and tolerability; [15]): 1 (11) n (%) | Dizziness (Safety and tolerability; [15]): 0 n (%) | Fatigue (Safety and tolerability; [15]): 0 n (%) | Headache (Safety and tolerability; [15]): 2 (22) n (%) | Lip swelling (Safety and tolerability; [15]): 0 n (%) | Oral paresthesia (Safety and tolerability; [15]): 0 n (%) | Oropharyngeal pain (Safety and tolerability; [15]): 0 n (%) | Pain (Safety and tolerability; [15]): 0 n (%) | Pyrexia (Safety and tolerability; [15]): 0 n (%) | Upper abdominal pain (Safety and tolerability; [15]): 1 (11) n (%) | Urethritis (Safety and tolerability; [15]): 0 n (%) | bioavailability [4]: > 90% | fraction of the dose eliminated by oxidative biotransformation [4]: 27–71% | mean half-life ([4]; healthy individuals): approximately 7 h | mean half-life ([4]; patients with PAH): approximately 12 h | riociguat exposure (AUC) compared with historical healthy volunteers ([5]; administered with abacavir/dolutegravir/lamivudine): increased by approximately threefold | riociguat exposure (AUC) compared with historical healthy volunteers ([5]; administered with ritonavir-boosted triple regimen): slightly increased | riociguat exposure (AUC) compared with historical healthy volunteers ([5]; co-administered with efavirenz/emtricitabine/tenofovir disoproxil): similar | riociguat exposure (AUC) compared with historical healthy volunteers ([5]; co-administered with efavirenz/emtricitabine/tenofovir disoproxil, listed as Riociguat): no apparent change | Cmax ([6]; oral): 14.2 to 20.4 ng/mL | Tmax ([6]; oral, median tmax, range across the five background antiretroviral groups, single 0.5 mg dose): 1 to 1.27 h | Tmax ([6]; po, tmax, single 0.5 mg oral dose, background abacavir/dolutegravir/lamivudine (TRIUMEQ), median (range), n = 8): 1.27 h | Tmax ([6]; po, tmax, single 0.5 mg oral dose, background efavirenz/emtricitabine/tenofovir disoproxil (ATRIPLA), median (range), n = 8): 1 h | Tmax ([6]; po, tmax, single 0.5 mg oral dose, background elvitegravir/cobicistat/emtricitabine/tenofovir disoproxil (STRIBILD), median (range), n = 8): 1.03 h | Tmax ([6]; po, tmax, single 0.5 mg oral dose, background emtricitabine/rilpivirine/tenofovir disoproxil (COMPLERA), median (range), n = 8): 1.03 h | Tmax ([6]; po, tmax, single 0.5 mg oral dose, background ritonavir-boosted triple regimen, median (range), n = 8): 1.03 h

CCCc1nn(C)c2c(=O)[nH]c(-c3cc(S(=O)(=O)N4CCN(C)CC4)ccc3OCC)nc12 [sildenafil]
increase in plasma AUC [7]: 11 fold

CN1CC(=O)N2[C@H](c3ccc4c(c3)OCO4)c3[nH]c4ccccc4c3C[C@@H]2C1=O [tadalafil]
change in Cmax [8]: no change | increase in single-dose exposure [8]: 124%
